Bioassay records (PubChem)
TRPC6 activator: activators of mouse TRPC6 channel; B-score at 10 µM; Q61143; 310,000 compounds, 0.13% hits; HEK293-TRPC6 membrane potential dye fluorescence; hits give high values;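 active = B-score of the integrated fluorescence ratio above library mean plus 3 SD, and starting fluorescence ratio within library mean plus 5 SD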;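 also: higher score means more depolarization so channel activation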
Target sequence (Q61143 whole entry, looked up): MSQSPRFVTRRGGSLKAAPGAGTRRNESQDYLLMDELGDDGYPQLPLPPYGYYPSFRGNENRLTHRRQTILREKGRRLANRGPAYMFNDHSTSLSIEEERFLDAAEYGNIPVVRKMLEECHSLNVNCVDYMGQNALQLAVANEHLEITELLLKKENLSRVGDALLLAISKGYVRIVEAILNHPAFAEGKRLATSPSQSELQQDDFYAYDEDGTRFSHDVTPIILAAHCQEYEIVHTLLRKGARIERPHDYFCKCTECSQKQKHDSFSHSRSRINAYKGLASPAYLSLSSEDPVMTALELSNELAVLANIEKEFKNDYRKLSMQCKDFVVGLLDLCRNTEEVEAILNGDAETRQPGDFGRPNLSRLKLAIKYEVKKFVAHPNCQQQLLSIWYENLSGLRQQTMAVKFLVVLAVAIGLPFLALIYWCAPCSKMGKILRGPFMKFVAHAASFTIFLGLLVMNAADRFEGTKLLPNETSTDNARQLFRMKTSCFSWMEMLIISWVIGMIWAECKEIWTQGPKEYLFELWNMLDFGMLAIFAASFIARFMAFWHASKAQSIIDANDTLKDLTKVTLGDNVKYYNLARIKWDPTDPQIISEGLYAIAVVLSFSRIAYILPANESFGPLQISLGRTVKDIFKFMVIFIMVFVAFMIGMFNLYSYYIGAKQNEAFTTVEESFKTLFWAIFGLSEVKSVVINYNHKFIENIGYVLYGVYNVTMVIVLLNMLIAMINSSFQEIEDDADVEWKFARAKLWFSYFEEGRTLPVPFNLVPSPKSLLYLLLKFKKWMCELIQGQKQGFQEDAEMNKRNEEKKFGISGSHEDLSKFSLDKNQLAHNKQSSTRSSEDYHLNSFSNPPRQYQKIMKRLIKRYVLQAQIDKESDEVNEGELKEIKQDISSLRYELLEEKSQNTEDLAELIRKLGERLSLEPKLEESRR
TRPC6 inhibitor: inhibitors of mouse TRPC6 channel; B-score at 10 µM; 310,000 compounds, 1.1% hits; AID 2553; Q61143; HEK293-TRPC6, membrane potential dye, ACh-evoked depolarization; hits give low values;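 active = B-score under library mean minus 3 SD, initial fluorescence not abnormally high, positive integrated signal ratio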;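 also: B-score derived from integrated fluorescence ratio over the kinetic read; more negative B-score means stronger inhibition of depolarization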
TRPC4 act: opens the mouse TRPC4 cation channel. HEK293 TRPC4beta/mu-opioid, Fluo4 calcium fluorescence; hits give high values. B-score at 10 µM. 310,000 compounds, 0.49% hits. AID 2237;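 active = B-score above 5 SD of library B-scores, and initial fluorescence ratio not above library mean plus 5 SD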;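 also: positive B-score marks a calcium rise read as TRPC4 activation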
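Technique: kinetic Fluo4 calcium fluorescence; Test system: TRPC4beta and mu-opioid receptor HEK293 stable cells; Measure: B-scored integrated calcium fluorescence ratio; Benchmarks: low control buffer alone, high control maximal DAMGO; Schedule: 45 min room-temperature Fluo4 loading, 110 s read.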
TRPC4 potent: allosteric potentiators of mouse TRPC4 channel. Q9QUQ5. B-score at 10 µM. 310,000 compounds, 0.42% hits. AID 2227. HEK293 TRPC4beta/mu-opioid, DAMGO EC20, Fluo-4 Ca2+ flux; hits give high values;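 active = B-score of calcium response area above 5 SD of library B-scores, with initial fluorescence ratio within 5 SD of library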
TRPC4 inh: blocks the mouse TRPC4 cation channel; Q9QUQ5; HEK293 TRPC4beta/mu-opioid, DAMGO-evoked Fluo4 calcium flux; hits give low values; B-score at 10 µM; 300,000 compounds, 0.39% hits; AID 2247;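 active = B-score over 3 SD under the library average, no early fluorescence shift, positive overall ratio signal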
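material = TRPC4beta/mu-opioid receptor HEK293 cell line | probe or stimulus = sequential submaximal and maximal DAMGO stimulation | compound dosing = one concentration per compound | measured by = Fluo4 Ca2+ flux fluorescence | evaluation = integrated fluorescence ratio relative to baseline, converted to per-well B score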
TRPC4 sel inh 2: mouse TRPC4 off-target activity of TRPC6 inhibitors, second screen | shares compounds with TRPC6 inhibitor | HEK293 TRPC4/MOR, membrane potential dye fluorescence; channel activated by saturating DAMGO dose | inhibition, % at 10 µM | 920 compounds, 42% hits | AID 2776;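 active = compounds whose fluorescence signal differed from control wells by over 3 SD, either direction, in both duplicate plates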
TRPC4 spec: tests whether TRPC6 inhibitors also affect mouse TRPC4; shares compounds with TRPC6 inhibitor; HEK293 TRPC4/mu-opioid, membrane potential fluorescence; activity change, negative = inhibition, % at 10 µM; 920 compounds, 61% hits; AID 2777;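 active = rise or fall in signal beyond 3 SD of buffer-only wells in both replicate plates, either sign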;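 also: integrated kinetic ratio of fluorescence range over baseline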
HEK293 MPD ctr 2-1: parental HEK293 nonspecific activity of TRPC6 inhibitors, second screen; shares compounds with TRPC6 inhibitor; parental HEK293 membrane potential dye fluorescence; maximal acetylcholine challenge after compound addition; signal change vs control, % at 10 µM; 920 compounds, 31% hits; AID 2779;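 active = membrane potential signal moving either way by over 3 SD of the maximum-effect control, in both duplicate plates, meaning non-specific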
HEK293 MPD ctr-1: counter-screen for TRPC6 inhibitors: effect in parental HEK293 cells | 920 compounds, 60% hits | parental HEK293 membrane potential dye fluorescence | membrane potential signal change, % at 10 µM | shares compounds with TRPC6 inhibitor;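 active = membrane potential signal shifting up or down by more than 3 SD of buffer-only wells, on both duplicate plates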
HEK293 MPD ctr-2: counter-screen for TRPC6 modulators: effect in parental HEK293 cells | AID 488924 | membrane potential signal change, % at 10 µM | 2,400 compounds, 51% hits | membrane potential dye fluorescence | shares compounds with TRPC6 inhibitor;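 active = membrane potential signal moves up or down beyond 5 SD from buffer-only wells, on both duplicate plates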
HEK293 MPD ctr 2-2: parental HEK293 nonspecific activity of TRPC6 modulators, second screen. membrane potential dye fluorescence; after compound, maximal acetylcholine stimulation. AID 488926. 2,400 compounds, 14% hits. inhibition, % at 10 µM. shares compounds with TRPC6 inhibitor;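 active = membrane potential signal drops by more than 5 SD from the mean control signal, in both duplicate plates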
TRPC4 ctr mod: tests whether TRPC6 modulators also affect mouse TRPC4; shares compounds with TRPC6 inhibitor; HEK293 TRPC4/mu-opioid, membrane potential fluorescence; percent change from control (negative = decrease, positive = increase), % at 10 µM; 2,400 compounds, 69% hits; AID 488927;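 active = membrane potential signal moved up or down beyond 5 SD of buffer control wells, in both duplicate plates, actives on both sides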
TRPC4 ctr inh 2: mouse TRPC4 off-target activity of TRPC6 modulators, second screen; 2,400 compounds, 55% hits; HEK293 TRPC4/mu-opioid, membrane potential dye fluorescence; stimulated with maximal-effect DAMGO; inhibition, % at 10 µM; AID 488928; shares compounds with TRPC6 inhibitor;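 active = drop in membrane potential signal beyond 5 SD of the control wells in both duplicate plates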;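 also: TRPC4 counter screen for TRPC6 hits run under conditions tuned for TRPC6 not TRPC4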
TRPC6 block conf: mouse TRPC6 inhibitor confirmation. AID 488960. HEK293-TRPC6, membrane potential dye, ACh-evoked depolarization. inhibition, % at 10 µM. 3,300 compounds, 43% hits. shares compounds with TRPC6 inhibitor;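 active = fluorescence ratio falls more than 5 SD below the full-stimulation control mean, in both duplicate runs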;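 also: integrated fluorescence ratio of peak minus minimum over baseline after agonist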
TRPC6 act confirm: mouse TRPC6 activator confirmation. AID 488961. HEK293-TRPC6 membrane potential dye fluorescence, FDSS. 2,800 compounds, 11% hits. activation, % at 10 µM. shares compounds with TRPC6 inhibitor;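 active = ratio signal rise beyond 5 SD above unstimulated control wells' mean, seen in both duplicate runs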
Each line names hits and unclear results; the compound was inactive in the other large screens (follow-up assays come after a bar, where shown). Shown are actives, neighbours in structure and some others; about 2.3% of the full set was active somewhere.

CC[n+]1c(/C=C2/C=C(C)CC(C)C2)sc2ccccc21 (configuration not stated)	none
CCn1cnc2cc(NCc3ccc(Cl)cc3)ccc21	TRPC6 inhibitor -5.6 | HEK293 MPD ctr-2 inactive | HEK293 MPD ctr 2-2 inactive | TRPC4 ctr mod inactive | TRPC4 ctr inh 2 40% | TRPC6 block conf 48% | TRPC6 act confirm inactive
COc1ccccc1-c1c(C)oc2c(CN3CCCC(C)C3)c(O)ccc2c1=O (configuration not stated)	none
O=c1c2cc(Br)ccc2nc2n1CCCCC2	TRPC6 inhibitor -7.8 | TRPC4 sel inh 2 inactive | TRPC4 spec inactive | HEK293 MPD ctr 2-1 inactive | HEK293 MPD ctr-1 inactive | TRPC6 block conf inactive | TRPC6 act confirm inactive
COc1ccccc1C(=O)COC(=O)c1nc(Cl)ccc1Cl	none
Cc1ccc2c(c1)CCCN2C(=O)NC1CCCCC1	TRPC6 inhibitor -6.9 | TRPC4 sel inh 2 inactive | TRPC4 spec inactive | HEK293 MPD ctr 2-1 inactive | HEK293 MPD ctr-1 inactive | TRPC6 block conf inactive | TRPC6 act confirm inactive
CCc1nccn1CCC(=O)N1CCCC(Nc2ccc(F)cc2)C1 (configuration not stated)	TRPC6 inhibitor -7.58 | HEK293 MPD ctr-2 inactive | HEK293 MPD ctr 2-2 inactive | TRPC4 ctr mod 12.0% | TRPC4 ctr inh 2 inactive | TRPC6 block conf inactive
CCN(CC)CCC#CC(O)(c1ccccc1)c1ccccc1	TRPC6 inhibitor -8.8 | TRPC4 sel inh 2 inactive | TRPC4 spec 6.4% | HEK293 MPD ctr 2-1 -9.0% | HEK293 MPD ctr-1 8.6% | TRPC6 block conf 63%
CCOC(=O)c1cnc2c(CC)cccc2c1NCCCN1CCOCC1	none
CCCc1cc(NCCCCO)n2c(nc3ccccc32)c1C#N	none
Nc1nonc1-n1nnc(C(=O)N/N=C/c2cccc(O)c2)c1CN1CCCC1	none
COC(=O)CSc1ccsc1C(=O)O	none
C=CCn1c(=O)c2ccccc2n2c(SCc3c(C(=O)OCC)oc4ccccc34)nnc12	none
CCCCCCCCn1c2c(c(=N)c3ccccc31)CCC2	none
NCC(O)(c1ccc(Cl)cc1)c1ccc(Cl)cc1	TRPC6 inhibitor -6.3 | HEK293 MPD ctr-2 inactive | HEK293 MPD ctr 2-2 inactive | TRPC4 ctr mod inactive | TRPC4 ctr inh 2 40% | TRPC6 block conf inactive | TRPC6 act confirm inactive
O=C1CS/C(=N/N=C/c2ccco2)N1Cc1ccc(F)cc1	none
CCO[C@@H]1OC(C(=O)N2CCCCCCC2)=C[C@H](c2ccc3c(c2)OCO3)[C@H]1CCCO	none
Brc1ccc(CNc2nc3ccccc3n2CCN2CCCCC2)cc1	TRPC6 inhibitor -5.17 | HEK293 MPD ctr-2 inactive | HEK293 MPD ctr 2-2 inactive | TRPC4 ctr mod 15.0% | TRPC4 ctr inh 2 89.0% | TRPC6 block conf 38.0% | TRPC6 act confirm inactive
Cc1ccc(Cn2c(=N)n(CC(O)c3ccco3)c3ccccc32)cc1 (configuration not stated)	TRPC6 inhibitor -5.6, TRPC4 inh -8 | HEK293 MPD ctr-2 178% | HEK293 MPD ctr 2-2 inactive | TRPC4 ctr mod 33% | TRPC4 ctr inh 2 88% | TRPC6 block conf 54%
O=C(CN1CCN(c2ccccc2F)CC1)NC(=O)NCc1ccccc1	TRPC6 inhibitor -5.1 | HEK293 MPD ctr-2 inactive | HEK293 MPD ctr 2-2 inactive | TRPC4 ctr mod inactive | TRPC4 ctr inh 2 inactive | TRPC6 block conf inactive | TRPC6 act confirm inactive
Cc1c(O)c(CN2CCCC2)cc2c3c(c(=O)oc12)CCC3	TRPC6 inhibitor -5.03 | HEK293 MPD ctr-2 -254.5% | HEK293 MPD ctr 2-2 inactive | TRPC4 ctr mod -46.0% | TRPC4 ctr inh 2 inactive | TRPC6 block conf inactive | TRPC6 act confirm inactive
COc1ccc(COc2cc(-c3cccc(OC)c3)nc3ccc(N)cc23)cc1	TRPC6 inhibitor -8.3 | TRPC4 sel inh 2 inactive | TRPC4 spec -9.5% | HEK293 MPD ctr 2-1 inactive | HEK293 MPD ctr-1 inactive | TRPC6 block conf inactive | TRPC6 act confirm inactive
CCC(C)(C)n1nnnc1C(c1ccc(C)cc1)N(Cc1ccco1)Cc1cccs1 (configuration not stated)	none
CCc1cc(=O)oc2c(C)c(OCC(=O)NC3CC(C)(C)NC(C)(C)C3)ccc12	TRPC6 inhibitor -5.72 | HEK293 MPD ctr-2 -150.0% | HEK293 MPD ctr 2-2 inactive | TRPC4 ctr mod -31.0% | TRPC4 ctr inh 2 36.5% | TRPC6 block conf 38.0% | TRPC6 act confirm inactive
COc1ccc(S(=O)(=O)N(CC(=O)NC2CC2)c2ccc(C)cc2)cc1	none
O=C(CSc1nc2c(c(=O)[nH]1)CCCC2)Nc1ccc(Cl)cc1F	none
CSC(=NNC(=O)c1ccc(O)cc1)SC	none
Cc1nc2sc(C(=O)Nc3ccccc3Cc3ccccc3)c(C)c2c(=O)[nH]1	none
CC(=O)NCc1ccc(C(=O)CSc2nnc(-c3ccncc3)n2Cc2ccccc2)o1	none
[O-][N+]1=c2ccc(Nc3ccccc3)cc2=NC12CCCCC2	TRPC6 inhibitor -6.7 | HEK293 MPD ctr-2 -206% | HEK293 MPD ctr 2-2 inactive | TRPC4 ctr mod -29% | TRPC4 ctr inh 2 41% | TRPC6 block conf inactive | TRPC6 act confirm inactive
CCOC(=O)N1CCC(N2Cc3cccc(C(=O)Nc4ccc(OCC)cc4)c3C2=O)CC1	none
